The list is not random: actives were taken first. Their share in the collection is about 2%.
NR2E3 ag-1: inhibitors of NR2E3-RetCOR corepressor binding, primary screen, NR2E3 agonist project, biochemical, TR-FRET, GST-NR2E3, biotin-RetCOR; Photoreceptor-specific nuclear receptor (Homo sapiens), Q9Y5X4; 1536-well; inhibition of corepressor binding, % at 4.78 µM; 320,000 compounds, 0.12% hits; AID 2300, 2010;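 active means percent inhibition above the cutoff of mean plus 3 SD of all tested compounds, set per screening campaign, cut at about 20% in these data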;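 further: 0% = DMSO wells and 100% = biotin wells as full block of FRET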
Target sequence (Q9Y5X4 whole entry, looked up): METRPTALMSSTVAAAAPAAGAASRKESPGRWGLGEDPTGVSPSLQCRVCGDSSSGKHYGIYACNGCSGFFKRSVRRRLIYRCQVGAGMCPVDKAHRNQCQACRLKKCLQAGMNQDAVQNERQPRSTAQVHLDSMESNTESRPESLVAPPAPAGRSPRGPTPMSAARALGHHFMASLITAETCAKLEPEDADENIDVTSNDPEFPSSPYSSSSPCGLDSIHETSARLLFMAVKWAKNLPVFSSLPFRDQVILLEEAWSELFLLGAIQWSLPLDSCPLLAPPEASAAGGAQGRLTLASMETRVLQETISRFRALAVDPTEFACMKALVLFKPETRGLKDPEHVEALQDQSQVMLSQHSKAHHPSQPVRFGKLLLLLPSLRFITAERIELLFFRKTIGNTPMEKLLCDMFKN
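System: GST-tagged NR2E3 plus biotinylated RetCOR corepressor; Buffer or medium: pH 7.5 Tris-based buffer; Probe or stimulus: RetCOR corepressor, biotinylated, 7 nM; Doses: compound at 4.8 µM, single dose; Schedule: 5 h incubation at 4 °C; Technique: time-resolved FRET; Evaluation: percent inhibition of TR-FRET ratio; Replication: one well per compound, singlicate testing.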
T cell modulator: modulators of CD8 T cell-vesicle binding, primary screen, mouse 2C CD8+ T cells, flow cytometry | 2C CD8+ T cell-vesicle binding; hits give low values | response (vesicle binding), % at 7 µM | 330,000 compounds, 0.068% hits | AID 2052, 2009;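 active means response, share of CD8 T cells binding vesicles, and their 90th percentile fluorescence all below set limits, cut at about 80% in these data, passing the limit was not always enough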;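 further: values below 100% mean blocked vesicle binding to the CD8+ T cells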
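Assay system: 2C TCR transgenic mouse naive CD8+ T cells, MACS-purified | Read-out: CD8+ gate FL2 mean fluorescence as % of same-row positive control | Signal: High-throughput flow cytometry with anti-B7-1 and anti-CD8 staining | Timing: Binding step 1.5 h, 37 °C, antibody labelling 20 min, ice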
NR2E3 ag-2: NR2E3 agonists in two-hybrid cells, primary screen, cell-based, luminescence, CHO-S, Gal4-NCOR/VP16-NR2E3. 360,000 compounds, 0.35% hits. luciferase. AID 602229, 2012. Photoreceptor-specific nuclear receptor (Homo sapiens), Q9Y5X4. inhibition of corepressor binding, % at 3.98 µM;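 active means inhibition above the mean of all tested compounds plus 3 SD, cut at about 70% in these data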;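 further: 0% = DMSO with NR2E3 transfected cells and 100% = cells lacking NR2E3 construct; higher means lower luciferase signal from less NR2E3 corepressor binding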
Myeloid diff 2: induction of myeloid progenitor differentiation, primary screen, cell-based, flow cytometry, MLPCN library. 360,000 compounds, 1% hits. calls only at 10 µM. ER-HoxA9 myeloid progenitors, lysozyme-GFP differentiation. AID 624256, 2012;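 active means normalized GFP-positive differentiation at or above the plate's own cutoff, the solvent-only control mean plus 3 SD; inconclusive means no clear call, values can overlap the other calls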;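 further: cells exposed to compound for four days before flow analysis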
GAA850 FXN act: FXN promoter activators, primary screen, cell-based, luciferase luminescence, HEK293 lucGAA850. AID 540364, 2011. HEK293 lucGAA850 FXN promoter luciferase reporter, 24 h; percent of 10 µM SAHA response. 360,000 compounds, 0.56% hits. activation, % at 6 µM;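 active means activation above the average of all compounds screened plus 3 SD, cutoff fixed separately per campaign, cut at about 7.5% in these data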;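 further: 0% = DMSO wells and 100% = 10 µM SAHA wells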
GAA30 counter: GAA30 FXN promoter activators, confirmation, counter-screen for GAA850 frataxin promoter activator project, cell-based, luminescence, HEK293, lucGAA30, triplicate; shares compounds with GAA850 FXN act; HEK293 lucGAA30 FXN promoter luciferase, 24 h; DMSO = 0%, 5 µM ipriflavone = 100%; activation, % at 6 µM; 1,900 compounds, 66% hits; AID 588350, 2011;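 active means mean activation above the mean of solvent-only control wells plus 3 SD, cut at about 22% in these data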;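 further: counterscreen of GAA850 promoter hits where activity marks nonselective or luminescence artifacts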
GAA850 confirm: FXN GAA850 promoter activators in reporter cells, confirmation, cell-based, luminescence, HEK293 lucGAA850, triplicate; shares compounds with GAA850 FXN act; HEK293 lucGAA850 FXN promoter luciferase reporter, 24 h; 100% = activation by SAHA; AID 588351, 2011; activation, % at 6 µM; 1,900 compounds, 86% hits;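 active means mean activation above a set limit taken from the primary screen, cut at about 8% in these data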;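 further: 0% = DMSO wells and 100% = 10 µM SAHA wells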
NR2E3 ag confirm: NR2E3 agonist confirmation in cells, cell-based, luminescence, CHO-S two-hybrid. shares compounds with NR2E3 ag-2. CHO-S mammalian two-hybrid NR2E3-NCOR, luciferase luminescence. inhibition, % at 3.98 µM. 2,300 compounds, 51% hits. AID 624378, 2012;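 active means average inhibition above a cutoff equal to the mean inhibition of all tested compounds plus one SD, cut at about 70% in these data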;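 further: 0% = DMSO in NR2E3 cells and 100% = DMSO in cells lacking NR2E3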
VP16 counter: GAL4-VP16 reporter modulators, confirmation, counter-screen for NR2E3 agonist project, cell-based, luminescence, CHO-S, high throughput. shares compounds with NR2E3 ag-2. CHO-S GAL4-VP16 luciferase reporter. inhibition, % at 3.98 µM. 2,300 compounds, 29% hits. AID 624379, 2012;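 active means mean inhibition above a cutoff equal to the average over all tested compounds plus one standard deviation, cut at about 70% in these data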;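 further: luciferase from a UAS reporter driven by GAL4-VP16 transactivation; 0% = DMSO with VP16-transfected cells and 100% = DMSO with cells lacking VP16; higher means less reporter light so more repression of VP16 activity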
Myeloid diff: inducers of myeloid progenitor differentiation, confirmation, cell-based, GFP/Mac1 flow cytometry, cherry pick 01; shares compounds with Myeloid diff 2; ER-HoxA9 myeloid progenitors, GFP/Mac1 double-positive flow; calls only; 2,300 compounds, 2% hits; AID 651706, 2012;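 active means share of green or green-and-red cells above 9 and 9% in run 1 or 4 and 3% in run 2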
GFP autofluor: counter-screen for myeloid differentiation promoters: compound fluorescence; shares compounds with Myeloid diff 2; ER-HoxA9 myeloid progenitors, no estrogen, GFP autofluorescence flow cytometry; vehicle wells 0%, positive control 100%; fluorescence response, % (test concentration not listed); 2,300 compounds, 7.4% hits; AID 651707;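 active means over 5% cells positive for green fluorescent reporter, or over 2% positive for both it and APC stain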;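 further: range taken on the double positive population between DMSO and positive control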
The depositor's hits bear a star; i = inactive; ? = inconclusive; . = not tested or not shown; + = active, no number.

SMILES	NR2E3 ag-1	T cell modulator	NR2E3 ag-2	Myeloid diff 2	GAA850 FXN act	GAA30 counter	GAA850 confirm	NR2E3 ag confirm	VP16 counter	others
COc1ccc2c(CC(=O)Nc3ncc(C)s3)coc2c1	7	301	62	i	8.7*	91*	55*	96*	-67
COCc1cc(C)nc(SCC(=O)c2ccc(O)c(O)c2)c1C#N	0	244	-29	i	10*	40*	18*	.	.
O=C1NC(=S)S/C1=C\c1cc(Cl)ccc1Cl	.	.	81*	i	1	.	.	99*	69
COc1cc(S(=O)(=O)NCC2CCCO2)ccc1Br (configuration not stated)	0	322	19	i	1	.	.	.	.	Myeloid diff=i;GFP autofluor=0
O=S(=O)(c1ccc(Cl)cc1)N1CCN(Cc2c[nH]c3ccccc23)CC1	-2	249	0	i	-3	.	.	.	.	Myeloid diff=i;GFP autofluor=0
O=S(=O)(C/C(=C/CO)S(=O)(=O)c1ccccc1)c1ccccc1	2	362	65	?	-17	.	.	69	-4
N#Cc1ccc(-c2nc3ccc(Br)cn3c2Cc2ccccc2)cc1	.	.	-37	i	1	.	.	.	.
CCOC(=O)Nc1ccc2c(c1)C(=NNC(=S)NC)c1ccccc1-2	.	.	86*	i	14*	48*	20*	-18	-21
COc1cccc(CNc2nc(NCC3CC3)nc3ccsc23)c1	.	.	84*	?	-3	.	.	41	41
O=C(Nc1ncccc1O)c1ccc(S(=O)(=O)Nc2ccccc2)cc1	-3	160	-42	+	20*	52*	47*	.	.	Myeloid diff=i;GFP autofluor=1
O=C(COc1cccc(F)c1)Nc1nc(-c2cccnc2)cs1	3	500	-33	i	1	.	.	.	.
CCc1ccc(OCC(=O)NCc2ccco2)c(Br)c1	1	372	-22	i	8.6*	76*	24*	.	.	Myeloid diff=i;GFP autofluor=0
COc1ccc(Cl)cc1CC1(C)C(=O)Nc2ccc(-c3ccccc3OC)cc21 (configuration not stated)	.	.	-20	+	12*	33*	12*	.	.	Myeloid diff=i;GFP autofluor=0
C=CCc1c(NCCO)nc(C)[nH]c1=O	2	127	-14	i	1	.	.	.	.
O=C(c1ccc2c(=O)n3c(nc2c1)CCCCC3)N1CCN(c2ccc(Cl)cc2)CC1	0	306	19	i	-4	.	.	.	.	Myeloid diff=i;GFP autofluor=0
CCOC(=O)c1cc(C#N)c(N2CCN(C(=O)c3cccc(C(F)(F)F)c3)CC2)nc1C(F)(F)F	1	i	50	i	-2	.	.	25	40
CC(=O)NCC(c1cccs1)S(=O)(=O)c1ccc(F)cc1 (configuration not stated)	1	466	-12	i	0	.	.	.	.
O=C(NNc1ccccc1)C(=O)NNc1ccccc1	.	.	53	i	2	.	.	52	9
O=c1[nH]c2ccc(S(=O)(=O)N3CCN(c4ccccc4F)CC3)cc2s1	-1	280	50	i	0	.	.	60	51
COc1ccc(CNC(=O)c2sc(=O)n(Cc3ccccc3OC)c2C)cc1	.	.	20	i	1	.	.	.	.
CON1C(=O)C(=O)N(OC)C(C)(C)C1C (configuration not stated)	1	316	-13	i	0	.	.	.	.	Myeloid diff=i;GFP autofluor=0
COc1cccc(/C=N/Nc2nc(Nc3ccccc3)nc(-n3nc(C)cc3C)n2)c1O	3	389	95*	?	12*	-37	15*	3	-22
Cc1ccc(NC(=O)c2c(Cl)nc3ccccn23)cc1	-1	110	-131	i	10*	116*	37*	.	.
COc1ccc(C(=O)c2sc(Nc3ccccc3)nc2N)cc1OC	-2	157	102*	i	9.2*	-20	38*	80*	62
CN(Cc1ccccc1)C(=O)CCN1C(=O)c2cccc([N+](=O)[O-])c2C1=O	.	.	-23	i	-2	.	.	.	.
SMILES	NR2E3 ag-1	T cell modulator	NR2E3 ag-2	Myeloid diff 2	GAA850 FXN act	GAA30 counter	GAA850 confirm	NR2E3 ag confirm	VP16 counter	others
C#CC1(O)CCC2C3CCC4=Cc5oncc5CC4(C)C3CCC21C (configuration not stated)	.	.	40	i	-2	.	.	.	.
Cc1c(Cl)cccc1N=Cc1ccc([N+](=O)[O-])s1	1	289	13	i	9.2*	6	6	.	.	Myeloid diff=i;GFP autofluor=0
C=CCc1c(C)nc(-c2ccccc2)nc1Nc1ccccc1O	1	818	13	+	7.9*	30*	21*	.	.	Myeloid diff=i;GFP autofluor=63*
CCCCC(=O)N/N=C/c1ccc(Sc2cccc3cccnc23)o1	-1	176	86*	i	15*	25*	7.7*	-33	-18
CCOC(CN=c1nc(N(C)C)ss1)OCC	.	.	89*	.	8.2*	-15	10*	17	3
CN(Cc1cn(Cc2ccc(Cl)cc2)nn1)C1CN(Cc2cn(Cc3ccc(Cl)cc3)nn2)S(=O)(=O)C1 (configuration not stated)	.	.	-12	i	.	.	.	.	.
COc1ccc(NC(=O)N(C)[C@H]2C[C@H]3c4[nH]c5ccc(-c6ccc7c(c6)OCO7)cc5c4CCN3C[C@H]2[C@H](C)O)cc1	.	.	-14	i	-2	.	.	.	.	Myeloid diff=i;GFP autofluor=0
Brc1ccc(-c2nnc3c4ccccc4nc(N4CCOCC4)n23)cc1	0	444	80*	i	3	.	.	15	-21

Screening data (PubChem BioAssay)
